Test results as given in PubChem BioAssay AID2445 (The Scripps Research Institute Molecular Screening Center, 2010).
In all, about 320,000 compounds went through this assay and about 200 (0.062%) were called active.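 How the source made its calls: active means activation above that plate's cutoff, the mean activation of tested compounds plus 3 SD (cut at about 6.6% in these data, passing the limit was not always enough); inactive means the rest.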 Many of the other results were omitted from the sample, so actives are more common in it than they were.

Molecular target: Oxytocin receptor (Homo sapiens) (UniProt P30559)
Sequence (P30559 whole entry, looked up): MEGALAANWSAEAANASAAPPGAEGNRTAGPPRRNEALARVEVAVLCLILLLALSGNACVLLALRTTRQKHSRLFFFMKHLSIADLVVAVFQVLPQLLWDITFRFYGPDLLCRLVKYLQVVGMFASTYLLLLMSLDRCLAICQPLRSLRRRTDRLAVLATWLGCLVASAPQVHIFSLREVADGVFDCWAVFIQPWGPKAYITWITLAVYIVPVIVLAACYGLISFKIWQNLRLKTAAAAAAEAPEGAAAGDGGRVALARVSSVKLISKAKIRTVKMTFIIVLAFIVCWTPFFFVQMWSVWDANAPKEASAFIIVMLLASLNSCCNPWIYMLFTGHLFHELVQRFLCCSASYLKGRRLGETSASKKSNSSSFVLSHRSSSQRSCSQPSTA
Test: enhancers of oxytocin-evoked OXTR calcium signal – fluorescence, CHO-OTR cells, Fluo-8 calcium, primary screen (AID 2445);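 further: 100% uses oxytocin at 75 nM as the full agonist control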
Settings: Fluo-8 calcium fluorescence, potentiator mode, at 3 µM, active compounds read high, 0% = oxytocin EC15, 100% = EC100
Outline: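 Material: human OTR in CHO cells. Compound: 3.0 µM, one dose. Timing: compound 6 min at room temperature before oxytocin, 100 s read. Evaluation: % activation of max/min ratio relative to oxytocin controls. Replication: single well per compound, singlicate. Signal: Fluo-8 calcium dye fluorescence.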

activation, inactive:
COC(=O)CSc1snnc1-c1ccc(Cl)c(Cl)c1 -15.7%
O=C(Nc1ccc(F)cc1F)N1CCCN(CCOc2ccccc2)CC1 -5.95%
C=CCNC(=O)c1ccc2c3n(nc2c1)-c1ccc(C)cc1CO3 -15.6%
CC1CN(CC(=O)NC(C)c2ccccc2)CC(C)O1 (centres undefined) -2.73%
CCC(=O)N1CCN=C1SCc1ccc(F)cc1 -4.47%
O=C(NCC(c1ccco1)N1CCc2ccccc21)c1cccc(F)c1 (centres undefined) -9.25%
Cc1ccsc1CNn1cnnc1SCc1ccccc1F -4.45%
O=S(=O)(NCCOc1cccc2cccnc12)c1ccc(F)cc1 -8.04%
COc1cc(NC(=O)COC(=O)c2ccc([N+](=O)[O-])s2)cc(OC)c1OC -5.07%
Cc1cccc(N=C2SC(C)CN2C(=O)CN2C(=O)NC3(CCCC3)C2=O)c1 (centres undefined) -10%
COc1ccccc1C(=O)NC(=S)Nc1ccccc1N1CCCCC1 -5.57%
CN1CCN(c2ccc(CNS(=O)(=O)c3cccc(F)c3)cc2)CC1 -0.68%
CCCC(NC(=O)c1ccccc1)c1nc2ccccc2n1Cc1ccc(C(=O)OC)o1 (centres undefined) 4.77%
Cc1ccc(CNC(=O)CCN2C(=O)[C@@H]3Cc4ccccc4CN3C2=O)cc1 -7.86%
CCO[C@H]1OC(C(=O)Nc2ccccc2)=C[C@@H](C2CC2)[C@@H]1CCCO -3.89%
CCOc1ccc(C(=O)Nc2cc(Cl)ccc2-n2cncn2)cc1OC 3.32%
CCc1c(SCCC(=O)O)nc2ccccc2c1C 2.81%
O=C(CSc1n[nH]c(-c2cccnc2)n1)Nc1ccc(Cl)cc1 -11%
CC(Oc1ccc(F)cc1)C(=O)Nc1ccccc1C(=O)NC1CC1 (centres undefined) 2.5%
Cc1ccc(CNS(=O)(=O)c2ccc3c(c2)N(C)CCO3)cc1 -5.63%
Cc1ccc(NC(=O)COc2coc(CN3CCc4ccccc4C3)cc2=O)cc1Cl -8.11%
O=C(COC(=O)CCc1nc2ccccc2c(=O)[nH]1)Nc1ccc(N2CCOCC2)cc1 -2.47%
COc1cc(/C=C2\SC(=O)NC2=O)ccc1OCc1ccc(Cl)nc1 -15.2%

activation, active:
Cc1cc(C)cc(NC(=O)CSc2ccccc2)c1 12.9%
